Screens as filed in PubChem.
Sampled rows, rich in hits. Any-hit rate of the full collection: about 3.1%.
CSN deneddyl inh – inhibitors of CSN-mediated cullin deneddylation, primary screen, biochemical, fluorescence polarization, uHTS | COP9 signalosome complex subunit 5 (Homo sapiens), Q92905 | Purified CSN, SCF-Nedd8-OG deneddylation | inhibition, % at 12.5 µM | 360,000 tested, 0.38% active | AID 651999, 2013;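 active = pattern-corrected inhibition above about 35%, with an unprinted fluorescence ratio check between 0.5 and 1.5, limit read from the data, passing the limit was not always enough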;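 note: 0% = enzyme with substrate and 100% = substrate without enzyme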
Target sequence (Q92905 whole entry, looked up, one chain of several): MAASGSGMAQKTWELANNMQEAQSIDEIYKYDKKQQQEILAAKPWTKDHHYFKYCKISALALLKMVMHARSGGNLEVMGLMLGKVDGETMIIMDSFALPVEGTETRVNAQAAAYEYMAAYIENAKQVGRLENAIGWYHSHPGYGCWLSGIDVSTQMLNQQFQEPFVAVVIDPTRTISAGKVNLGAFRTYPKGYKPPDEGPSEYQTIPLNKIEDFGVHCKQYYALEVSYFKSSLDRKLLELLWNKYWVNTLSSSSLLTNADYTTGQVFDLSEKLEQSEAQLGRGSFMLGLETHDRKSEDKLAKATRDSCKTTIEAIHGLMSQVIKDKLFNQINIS
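Schedule: reaction 90 min, room temperature / Assay system: HEK293T-derived human Csn5 enzyme / Input: Csn5 at 0.24 nM final / Measure: inhibition of Csn5 cleavage, % / Control set: substrate-only high control, full reaction low control / Technique: fluorescence polarization of the substrate / Buffer or medium: Tris/NaCl/DTT buffer, pH 7.5 / Reagent: SCFSkp2-Nedd8OG substrate at 10 nM final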
rCAG RNA binder – binders of r(CAG) RNA repeats, primary screen, biochemical, fluorescence | r(CAG) RNA repeat, TO-PRO-1 dye displacement fluorescence | 370,000 tested, 1.3% active | inhibition, % at 3 µM | AID 651821, 2012;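 active = inhibition above the plate cutoff, the mean of all test compounds on that plate plus 3 SD, cut at about 35% in these data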;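 note: 0% = DMSO alone and 100% = 100 µM mitoxantrone as full dye displacement; higher means more dye released from RNA so lower well fluorescence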
MBD2 inh – inhibitors of MBD2 binding to methylated DNA, primary screen, biochemical, TR-FRET, DNA-binding domain, human. 370,000 tested, 0.31% active. Methyl-CpG-binding domain protein 2 (Homo sapiens), Q9UBB5. MBD2 binding to methylated oligonucleotide. inhibition, % at 4.4 µM; in the data active = inhibition above about 13%
Target sequence (Q9UBB5 whole entry, looked up, the tested form may be a part): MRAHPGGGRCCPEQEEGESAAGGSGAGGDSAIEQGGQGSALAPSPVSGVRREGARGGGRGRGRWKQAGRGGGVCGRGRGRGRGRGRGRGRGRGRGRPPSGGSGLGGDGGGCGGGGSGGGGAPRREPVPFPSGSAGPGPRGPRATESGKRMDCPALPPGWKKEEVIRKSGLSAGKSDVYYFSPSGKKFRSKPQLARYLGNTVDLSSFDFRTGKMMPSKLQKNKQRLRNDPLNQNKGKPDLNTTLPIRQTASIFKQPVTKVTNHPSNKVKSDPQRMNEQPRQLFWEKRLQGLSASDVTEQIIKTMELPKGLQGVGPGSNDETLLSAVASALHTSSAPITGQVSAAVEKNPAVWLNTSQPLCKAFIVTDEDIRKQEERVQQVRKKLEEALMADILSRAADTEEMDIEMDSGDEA
ATG4B inh – ATG4B protease inhibitors, primary screen, biochemical, fluorescence, uHTS; Cysteine protease ATG4B (Homo sapiens), Q9Y4P1; ATG4B cleavage of LC3-PLA2, NBD-HPC fluorescence, 1 h; inhibition, % at 8.33 µM; 340,000 tested, 0.51% active; in the data active = inhibition above about 40%
UHRF1 binding – UHRF1 methylated DNA binding inhibitors, primary screen, counter-screen for MBD2 inhibitor project, biochemical, TR-FRET, human UHRF1, single concentration | UHRF1 binding to methylated oligo | E3 ubiquitin-protein ligase UHRF1 (Homo sapiens), Q96T88 | AID 687016, 2013 | 370,000 tested, 0.75% active | inhibition, % at 4.4 µM; in the data active = inhibition above about 21%;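 note: UHRF1 SRA domain binding a hemimethylated CpG hairpin DNA probe; 0% = median of test compound wells and 100% = reference inhibitor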
LEDGF integ inh – blockers of LEDGF/p75-dependent integrase strand transfer – biochemical, TR-FRET, high throughput, primary screen; inhibition, % at 3.7 µM; HIV-1 integrase (with human LEDGF/p75); AID 743269, 2014; 370,000 tested, 0.64% active; TR-FRET IN-LEDGF/p75 DNA integration, Eu/Cy5;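 active = inhibition above the screen-wide mean plus 3 SD, cut at about 13% in these data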;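 note: signal is the Cy5 over europium emission ratio at 671 and 618 nm; 0% = plate median of compound wells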
rCAG bind conf – small molecules binding CAG repeat RNA – biochemical, fluorescence, confirmation; 4,300 tested, 70% active; inhibition, % at 3 µM; r(CAG) RNA repeat, TO-PRO-1 dye displacement fluorescence; AID 652065, 2013; shares compounds with rCAG RNA binder;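 active = inhibition above a per-plate cutoff, the mean inhibition of sample wells plus 3 SD, cut at about 35% in these data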;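 note: loss of TO-PRO-1 fluorescence as compound displaces dye from 1x1 AA loop RNA; 0% = DMSO only wells and 100% = 100 µM mitoxantrone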
DNA CAG counter – displacement of TO-PRO-1 from CAG DNA duplex, counter-screen for rCAG RNA repeat binder project, biochemical, fluorescence, TO-PRO-1 dye, d(CAG) DNA oligo | shares compounds with rCAG RNA binder | d(CAG) DNA oligo TO-PRO-1 dye displacement | inhibition, % at 3 µM | 4,300 tested, 94% active | AID 652068, 2013;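 active = inhibition above its plate's cutoff, the mean test-well inhibition plus 3 SD, cut at about 4.8% in these data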;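 note: 0% = DNA dye mix with DMSO and 100% = 100 µM mitoxantrone; hits displace the dye from DNA and so lower well fluorescence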
dCAG dye DR – inhibitors of DNA CAG/GTC TO-PRO-1 complex, dose response, counter-screen for rCAG RNA repeat binder project, biochemical, fluorescence, TO-PRO-1 dye; AID 686960, 2013; 250 tested, 20% active; DNA CAG/GTC duplex TO-PRO-1 dye displacement fluorescence; IC50, µM; shares compounds with rCAG RNA binder; in the data active = IC50 below about 10 µM
* marks the source's active call; other numbers are inactive results; . = no result given.

SMILES | CSN deneddyl inh | rCAG RNA binder | MBD2 inh | ATG4B inh | UHRF1 binding | LEDGF integ inh | rCAG bind conf | DNA CAG counter | others
CCOC(=O)c1c(-c2ccc(-c3ccccc3)cc2)csc1NC(=O)C1C2CCC(O2)C1C(=O)O (stereo unspecified) | 3 | 51* | -9 | 5 | -1 | 4 | 67* | 27*
O=C(O)c1ccccc1-c1ccccc1C(=O)Nc1ccc2c(c1)C(=O)c1ccccc1-2 | 0 | 60* | -4 | 2 | -1 | 2 | 68* | 26*
O=C(O)c1c2c(nc3ccc(S(=O)(=O)N4CCC(C(=O)NCc5ccccc5Cl)CC4)cc13)CCCC2 | 2 | 39* | 5 | 22 | 4 | -2 | 36* | 9.5*
COc1ccc(-c2nn(-c3ccccc3)cc2/C=C/C(=O)O)cc1[N+](=O)[O-] | 6 | 56* | -4 | 9 | -1 | -6 | 48* | 12*
O=C(Nc1cccc(Cl)c1)OCCN1CCCC12CCC(c1ccccc1)CC2 (stereo unspecified) | . | . | -4 | . | -1 | -1 | . | .
O=C(Nc1cccc(Cl)c1)c1cc(-c2ccco2)on1 | -3 | 6 | -3 | 2 | 2 | 2 | . | .
N#CC(C(=O)NCCc1ccccc1)c1nc2ccccc2nc1N1CCCCC1 (stereo unspecified) | 3 | -1 | -2 | 0 | -2 | -3 | . | .
COc1cc(C2c3sc(=O)[nH]c3SC3C(=O)N(c4ccc(Br)cc4)C(=O)C32)ccc1O (stereo unspecified) | 1 | 38* | -10 | -9 | -6 | 6 | 23 | 8.2*
O=C(CSc1nnc(SCc2ccccc2)s1)NNC(=S)Nc1ccccc1 | -17 | 43* | 1 | 9 | -1 | -2 | 52* | 18* | dCAG dye DR=>30
O=C(Nc1nnc(-c2cccs2)o1)c1cccc(Oc2ccccc2)c1 | 9 | 38* | 2 | -2 | -4 | 12 | 53* | 15*
O=C(Nc1ccc(OC(F)(F)F)cc1)Nc1c(-c2ccccc2)nc2ncccn12 | . | 9 | 1 | . | -5 | 1 | . | .
CCOC(=O)[C@@]12CCCC3=C1N(CCC3)C(=O)[C@H]2CC(=O)N1CCOCC1 | . | 2 | -1 | . | 0 | -1 | . | .
N#Cc1c(C(F)(F)F)cc(-c2ccccc2)[nH]c1=O | 5 | 20 | 1 | -5 | 0 | 0 | . | .
CC(=O)/C(=C/c1ccccc1)C(=O)Nc1ccccc1C | 4 | -1 | -4 | 2 | -4 | 2 | . | .
CC(C(=O)N1CCCc2ccccc21)N1CCN(S(=O)(=O)c2ccccc2F)CC1 (stereo unspecified) | 0 | -5 | 3 | -11 | 4 | 5 | . | .
O=C(O)/C(=C\c1ccccc1Cl)c1ccc(S(=O)(=O)N2CCCCC2)s1 | 7 | 51* | 5 | 20 | 2 | 1 | 34 | 9.4*
CCN(CC)c1ccc(C=Nn2c(C)nnc2C)cc1 | . | 3 | -4 | . | 2 | 7 | . | .
COc1ccc(/C=C2\SC(=S)NC2=O)cc1OS(=O)(=O)c1ccc(NC(C)=O)cc1 | 12 | 88* | -1 | -11 | 5 | -1 | 78* | 35*
COc1ccc(OC)c(NC(=O)c2ccccc2N(Cc2ccccc2)C(=O)C(C)Cl)c1 (stereo unspecified) | . | 5 | 2 | . | -4 | -2 | . | .
O=C(Nc1ccccc1)Nc1sccc1-c1nc2ccccc2s1 | 14 | 28 | -6 | -7 | -6 | 2 | . | .
COc1cccc(/C=C2\SC(N)=NC2=O)c1OS(=O)(=O)c1ccccc1 | 3 | 0 | 2 | -5 | 6 | 3 | . | .
COC(=O)[C@]12C[C@H](CC(=O)NCCCN3CCCC3=O)C(=O)N(Cc3ccc4c(c3)OCO4)C1=C[C@H](C(C)C)O[C@@H]2C1CC1 | . | 0 | -4 | . | -1 | -1 | . | .
Cc1ccc(C)c(S(=O)(=O)NNC(=O)c2sc(NS(=O)(=O)c3ccccc3)nc2C)c1 | -4 | 47* | -3 | -8 | -2 | 3 | 31 | 6.4*
c1cc(N2CCOCC2)ccc1-c1ccc2nncn2c1 | 1 | 2 | 0 | . | -4 | -1 | . | .
COc1cc(OC)cc(C(=O)Nc2nc3ccccc3[nH]2)c1 | -2 | 2 | 3 | -6 | -3 | 2 | . | .
SMILES | CSN deneddyl inh | rCAG RNA binder | MBD2 inh | ATG4B inh | UHRF1 binding | LEDGF integ inh | rCAG bind conf | DNA CAG counter | others
N#C/C(=C\c1c[nH]c2ccccc12)C(=O)NC1CC1 | 2 | 54* | -6 | -3 | -7 | 0 | 1 | 1
Cc1ccc(CNC(=O)[C@@H](Cc2ccccc2)NC(=O)[C@H]2O[C@@H](n3ccc(N)nc3=O)[C@H](O)[C@@H]2O)o1 | . | 5 | -4 | . | -2 | 1 | . | .
O=C(O)c1ccc(COc2ccccc2/C=C2\NC(=O)N(Cc3ccccc3)C2=O)cc1 | -9 | 43* | -5 | 17 | -1 | 3 | 46* | 11*
CC(C)(C)c1ccc(S(=O)(=O)N2CCCC(C(=O)NCc3ccco3)C2)cc1 (stereo unspecified) | . | 2 | 3 | . | 0 | 0 | . | .
COc1ccc(Cc2n[nH]c(=S)n2NC(=O)Nc2ccc(Cl)c(Cl)c2)cc1 | 1 | 63* | -3 | -6 | -3 | 2 | 37* | 15*
Cc1ccc(/C(O)=C/C(=O)C(=O)NNC(=O)C(O)(c2ccccc2)c2ccccc2)cc1 | 5 | 46* | 5 | 9 | 2 | -1 | 29 | 13*
COc1ccc(-c2nnc(NC(=O)c3ccc(S(=O)(=O)N4COCC4(C)C)cc3)o2)cc1 | 4 | 46* | -5 | -17 | -2 | 1 | 54* | 15*
O=C(NCCc1c[nH]c2ccccc12)c1ccc2c(c1)ncn2C1CCCCC1 | . | 6 | 5 | . | 1 | 0 | . | .
